Source: PubChem
Rtt109 Vps75 – inhibitors of Candida albicans Rtt109/Vps75 histone acetyltransferase. inhibition, % at 34.9 µM. purified Rtt109/Vps75, ThioGlo CoA-SH fluorescence, 4 h. Q5AAJ8. actives 0.16% (n = 330,000);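 active means inhibition of at least 50% in every replicate; inconclusive means best replicate reaches 50% inhibition but some replicates fall short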
Target sequence (Q5AAJ8 whole entry, looked up): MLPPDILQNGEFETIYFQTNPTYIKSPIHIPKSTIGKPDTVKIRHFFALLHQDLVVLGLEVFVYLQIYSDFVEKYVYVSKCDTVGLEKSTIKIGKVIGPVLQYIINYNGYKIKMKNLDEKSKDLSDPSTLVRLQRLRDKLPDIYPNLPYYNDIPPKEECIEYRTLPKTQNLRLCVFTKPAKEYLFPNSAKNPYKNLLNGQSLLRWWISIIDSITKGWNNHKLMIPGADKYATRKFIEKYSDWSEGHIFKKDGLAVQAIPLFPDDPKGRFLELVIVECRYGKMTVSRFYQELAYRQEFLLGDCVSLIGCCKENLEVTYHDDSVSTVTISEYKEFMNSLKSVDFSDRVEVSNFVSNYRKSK
CAL PDZ FP-1 – human CAL PDZ-peptide interaction inhibition; Q9HD26; purified CAL PDZ, TMR-peptide fluorescence polarization, 1 h; inhibition, % at 20 µM; actives 0.02% (n = 330,000); AID 504414;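 active means highest replicate inhibition of at least 40%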;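 further: plate controls were DMSO neutral control wells for no effect and unlabeled competitor peptide control wells for full effect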
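Test system: purified CerCALP PDZ construct; Compound dosing: one concentration, 20 µM compound; Also added: TMR-labelled reporter peptide T*-PRC34 bound in PDZ groove; Read-out: inhibition from polarization loss; Controls: unlabelled peptide and DMSO controls; Signal: FP readout, S and P plane fluorescence; Incubation: 1 h at RT.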
DYRK1A inh – inhibitors of rat Dyrk1A kinase | inhibition, % at 12.5 µM | ADP-Glo luminescence, NFATc1 peptide | actives 0.43% (n = 310,000); in the data active means inhibition above about 50%;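 further: plate controls were vehicle with enzyme for no effect and no enzyme for full effect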
CAL PDZ FP-2 – blocks peptide binding to the human CAL PDZ domain | Q9HD26 | inhibition, % at 24.9 µM | AID 602252 | actives 0.92% (n = 300,000) | purified CAL PDZ, TMR-peptide fluorescence polarization, 1 h;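 active means mean inhibition of at least 30% with at least half of replicates also reaching 30%; inconclusive means no clear call, values can overlap the other calls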;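 further: 0% = DMSO neutral control and 100% = excess unlabeled competitor peptide PRC23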
ALR H2O2 inh – inhibitors of human sulfhydryl oxidase ALR; P55789; purified ALR, DTT oxidation, H2O2 HRP-luminol luminescence; inhibition, % (no concentration beside the values); actives 3.8% (n = 290,000); AID 485317;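 active means mean replicate inhibition above about 79%, with every replicate also reaching it, limit read from the data; inconclusive means only one of the two criteria met; inactive means mean below limit and not every replicate reaching it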
Target sequence (P55789 whole entry, looked up): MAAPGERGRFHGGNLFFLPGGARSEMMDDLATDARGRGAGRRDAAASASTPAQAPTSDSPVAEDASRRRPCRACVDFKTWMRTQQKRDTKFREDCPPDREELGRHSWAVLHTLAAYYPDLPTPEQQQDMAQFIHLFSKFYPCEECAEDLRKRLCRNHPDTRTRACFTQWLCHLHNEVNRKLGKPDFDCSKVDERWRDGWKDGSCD
An asterisk follows results filed as active; ? = inconclusive; nt = no result given. Shown are actives, neighbours in structure and some others; about 4.3% of the full set was active somewhere.

SMILES	Rtt109 Vps75	CAL PDZ FP-1	DYRK1A inh	CAL PDZ FP-2	ALR H2O2 inh
COc1ccc2[nH]c(C(=O)O)c(CCN3C(=O)c4ccc(C(=O)O)cc4C3=O)c2c1	2.4	0.1	30.5	-0.2	-22.7
CCOc1ccc(-c2csc(NC(=O)CSC3=NC(=O)CN3C(C)=O)n2)c2ccccc12	6.0	-0.8	17.8	-1.7	98.6*
CC1(C)CC(=O)c2cnn(-c3nc4ccccc4[nH]3)c2C1	8.7	0.0	0.2	4.1	93.7*
O=C1CSC(c2ccccn2)N1c1cccc(Cl)c1 (stereo not drawn)	1.0	-2.9	-2.2	-2.7	99.2*
O=S(=O)(/N=C(/Nc1cccc2ccccc12)c1ccccc1)c1ccc(Br)cc1	-5.7	-3.0	-4.9	-4.4	-4.0
CCOc1ccc(C(=O)C(C)OC(=O)Cn2[nH]c(=O)c3ccccc3c2=O)cc1 (stereo not drawn)	4.5	-1.0	3.0	nt	8.5
O=C(CCCCCNC(=O)N1CCn2c1nc1ccccc12)N[C@@H](C(=O)O)c1ccccc1	-6.8	-0.1	4.1	-2.5	-3.3
Cc1cccc(C)c1Nc1c(-c2ccc(N3CCOCC3)cc2)nc2cnccn12	2.8	-1.8	0.1	-7.0	98.8*
COc1ccccc1N1C(=O)CC(N2CCN(c3ccc(Cl)cc3)CC2)C1=O (stereo not drawn)	16.6	-0.5	5.4	7.3	38.4
O=c1cc(-c2ccc(O)c(O)c2)oc2cc(O)c([C@@H]3O[C@H](CO)[C@@H](O)[C@H](O)[C@H]3O)c(O)c12	5.0	-0.6	20.4	-1.6	98.6*
Cc1ccc(S(=O)(=O)N2CCCOC2CNC(=O)C(=O)NC2CCCCC2)cc1 (stereo not drawn)	-1.0	-1.1	-4.4	-1.1	-2.1
COc1ccc(-c2nc(CSCC(=O)NC3CCN(Cc4ccccc4)CC3)c(C)o2)cc1OC	3.8	-2.4	1.0	-6.7	98.9*
COc1ccc(C2SCC(=O)N2c2ccccc2)cc1 (stereo not drawn)	-1.4	-1.5	-2.9	5.3	nt
CC(C)c1nc(C(=O)N2CCCC(CCC(=O)N(C)CCc3ccccn3)C2)cs1 (stereo not drawn)	-6.7	-1.7	1.6	-0.3	3.3
Cc1ccc2cc(CCNC(=O)c3cccc([N+](=O)[O-])c3)c(=O)[nH]c2c1C	4.2	-0.1	8.5	-2.4	-4.1
CCCCN1CC(=O)N2[C@@H]3c4cc(OC)ccc4OC[C@@H]3[C@H](C(=O)OCC)[C@]2(C)C1=O	0.3	-0.4	nt	-5.0	nt
O=C(CSc1nncc2ccccc12)Nc1ccc(F)cc1	-2.8	-1.6	2.3	-2.8	-6.7
O=C(Nc1ccc(O)cc1)c1ccc2c(c1)C(=O)N(Cc1ccco1)C2=O	-5.2	0.1	3.2	-3.6	99.6*
CCCCC(=O)NC(c1ccccc1)c1ccc2cccnc2c1O (stereo not drawn)	-3.9	-0.1	13.4	nt	-2.2
O=C(NNC(=S)NCc1ccccc1)c1cccc([N+](=O)[O-])c1	26.2	-0.8	29.7	-7.5	14.4
COC(=O)c1sccc1NC(=O)c1cc(C)on1	0.7	-1.1	-1.4	-5.6	96.2*
CC(C)NC(=O)c1ccc2c(=O)n(CC3CCCO3)c(=S)[nH]c2c1 (stereo not drawn)	-8.0	-0.2	-0.5	0.5	27.3
CC(=O)N1CCN=C1SCc1ccc(Br)cc1	6.2	0.1	-9.7	nt	96.5*
CC(O)CNCCCOc1cccc(C(F)(F)F)c1 (stereo not drawn)	8.5	-0.2	0.1	6.0	nt
CCOc1ccc(CNS(=O)(=O)c2cccs2)cc1OCC	1.0	-1.9	-2.6	-3.4	0.6
SMILES	Rtt109 Vps75	CAL PDZ FP-1	DYRK1A inh	CAL PDZ FP-2	ALR H2O2 inh
CCN(CC)CCCn1c2c(c(SCC(=O)Nc3ccc(F)c(F)c3)nc1=O)CCC2	5.0	-0.2	-5.5	nt	97.8*
CCOC(=O)c1c(-c2ccccc2)[nH]c2ccc(O)cc12	9.6	-1.3	48.5	-0.5	98.0*
Cc1ccc(C(=O)NC2CCC(C)CC2)o1 (stereo not drawn)	1.9	1.0	5.2	0.2	3.7
COc1cc(C(=O)n2nc(C)cc2C)ccc1O	0.1	-0.3	-0.5	-5.3	94.8*
CCOc1ccc(CNc2nc3ccccc3n2CCN2CCOCC2)cc1	-5.6	0.6	-8.5	2.7	97.2*
Cc1cc(=O)[nH]c(N/N=C/c2ccc(N(C)C)cc2)n1	3.8	-0.3	-3.2	0.1	98.9*
COCCNC(=O)CN(C(=O)CCC(=O)Nc1ccccn1)c1ccccc1F	-6.0	-0.5	1.8	-2.0	0.7
COc1ccc(-c2csc(NC(=O)[C@H](C)N3C(=O)C4CC=CCC4C3=O)n2)cc1OC (stereo partly drawn)	-6.4	-1.2	nt	nt	91.4*
CCn1c(Cc2ccccc2)nnc1SCC(=O)Nc1ccc(N)cc1	-8.3	0.2	2.1	-1.0	86.6*
COc1ccc2c(CC(=O)OCC(=O)Nc3cccc(S(N)(=O)=O)c3)coc2c1	-1.4	-0.7	-1.3	50.5*	-2.3
O=C(O)c1c[nH]c2ccc([N+](=O)[O-])cc2c1=O	-0.3	-0.7	nt	-5.3	nt
COc1cc(OC)c(N(C)S(=O)(=O)c2cccc(C(=O)Nc3nccs3)c2)cc1Cl	0.2	-0.4	nt	-3.8	-5.2
Cc1cccc(NS(=O)(=O)c2nnc(NC(=O)c3cccc(C)c3)s2)c1	6.7	0.1	-1.3	-1.0	59.4
COc1cc(/C=N/NC(=O)C(=O)N2CCCCCC2)ccc1O	0.5	-3.4	3.1	-3.7	99.0*
CCN(CC)c1ccc(/C=C(\C#N)C(=O)NCc2ccccc2)cc1	8.4	0.3	11.8	-4.0	8.9
COc1cc(-c2nc3ccccn3c2N)ccc1O	9.0	1.0	4.8	-2.0	nt
O=S1(=O)N[C@H](c2ccccc2)C[C@H](c2ccc(C(F)(F)F)cc2)O1	5.9	-0.4	4.4	-3.0	-4.7
CC(=O)Cc1nsc(NC(=O)c2ccc(COc3ccccc3)o2)n1	43.3	-3.2	-0.7	4.5	98.0*
Cc1ccc(C(=O)Nc2ccc(Oc3ccc(C(=O)O)c(C(=O)O)c3)cc2)cc1C	-5.6	nt	14.7	-8.9	98.2*
COc1cccc(-n2c(Cc3cc(=O)[nH]c(=O)[nH]3)nnc2SCC(=O)N2CCC(C)CC2)c1	-13.0	-0.2	3.7	50.1*	-13.6
N#CCCN(Cc1cccnc1)C(=S)NC(=O)c1ccccc1	-0.9	-0.5	-3.0	88.8*	nt
O=S1(=O)CCOC[C@H](Cc2ccccc2)N1Cc1cccc(Cl)c1	-0.9	0.3	31.7	-2.8	-4.2
CN(CC(=O)Nc1cc(C(F)(F)F)ccc1-n1cncn1)Cc1ccccc1N1CCOCC1	-2.2	1.3	-2.2	nt	nt
O=C(CSc1ncnc2nc[nH]c12)c1ccc(Cl)cc1	2.6	-0.4	13.8	nt	86.8*
C=CCN1c2ccccc2[C@]23C[C@@H](C(=O)OC)N(C(=O)NCCC)C2=NC(C(=O)OC)=C(C(=O)OC)[C@H]13	0.5	-0.4	8.3	-1.8	nt
Cc1ccc(NNC(=O)c2ccno2)cc1C	3.1	-0.7	-2.9	-5.2	98.4*
COC(=O)[C@H](CO)N1C(=O)[C@@H]2[C@H](C1=O)C1C=C[C@H]2C1	8.6	0.6	-12.7	-3.7	nt
COC(=O)c1c(NC(=O)/C=C/C(=O)O)sc(C)c1-c1ccc(C)cc1	5.0	-0.9	5.5	1.1	98.0*
COc1ccc(N2CCN(C(=O)CCNS(=O)(=O)c3ccc(C)cc3)CC2)cc1	0.2	-3.0	4.6	-2.0	99.0*
